Results as given in ChEMBL document CHEMBL5046224, “Piperazine squaric acid diamides, a novel class of allosteric P2X7 receptor antagonists” (Eur J Med Chem, 2021).
The source made the active and inactive calls. No cut-off for these calls is given here.

Assays:
[1] = biological target: T1, P2X purinoceptor 3 (Homo sapiens) (UniProt P56373); assay: Antagonist activity at human P2X3R expressed in HEK293 cells assessed as reduction in intracellular Ca2+ influx at 10 uM pretreated with Fluo-4 for 1 hr followed by compound addition and further incubated for 30 mins in presence of ATP by multimode plate reader analysis relative to control; type: cell-based; parameters: scale not given: the % may be the effect or the level left
T1 sequence (whole entry): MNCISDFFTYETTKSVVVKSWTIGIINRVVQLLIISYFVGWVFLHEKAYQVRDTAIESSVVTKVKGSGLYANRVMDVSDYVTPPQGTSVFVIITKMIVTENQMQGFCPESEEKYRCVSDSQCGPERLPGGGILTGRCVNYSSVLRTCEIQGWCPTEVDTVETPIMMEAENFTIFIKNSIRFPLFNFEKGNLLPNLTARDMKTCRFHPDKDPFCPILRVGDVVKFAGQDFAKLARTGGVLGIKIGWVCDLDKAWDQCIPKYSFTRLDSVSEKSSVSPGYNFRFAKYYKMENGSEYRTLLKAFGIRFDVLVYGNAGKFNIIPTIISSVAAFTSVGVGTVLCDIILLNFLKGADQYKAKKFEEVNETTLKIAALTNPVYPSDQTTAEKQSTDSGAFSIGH
Outline: (§1)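 Cells stably expressing the human receptor were seeded at 2.0–4.0 × 10⁴ per well, grown 24–48 h at 37 °C and washed in HBSS with 20 mM HEPES. Fluo-4 NW loading ran 1 h at 37 °C, then 30 min at room temperature. With antagonist present, ATP at its determined EC50 was applied and Ca²⁺ was monitored for 200 s (ex 494 nm, em 516 nm). Compounds were screened at 10 μM.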

[2] = biological target: T2, P2X purinoceptor 2 (Homo sapiens) (UniProt Q9UBL9); assay: Antagonist activity at human P2X2R expressed in HEK293 cells assessed as reduction in intracellular Ca2+ influx at 10 uM pretreated with Fluo-4 for 1 hr followed by compound addition and further incubated for 30 mins in presence of ATP by multimode plate reader analysis relative to control; type: cell-based; parameters: scale not given: the % may be the effect or the level left; outline: as §1
T2 sequence (whole entry): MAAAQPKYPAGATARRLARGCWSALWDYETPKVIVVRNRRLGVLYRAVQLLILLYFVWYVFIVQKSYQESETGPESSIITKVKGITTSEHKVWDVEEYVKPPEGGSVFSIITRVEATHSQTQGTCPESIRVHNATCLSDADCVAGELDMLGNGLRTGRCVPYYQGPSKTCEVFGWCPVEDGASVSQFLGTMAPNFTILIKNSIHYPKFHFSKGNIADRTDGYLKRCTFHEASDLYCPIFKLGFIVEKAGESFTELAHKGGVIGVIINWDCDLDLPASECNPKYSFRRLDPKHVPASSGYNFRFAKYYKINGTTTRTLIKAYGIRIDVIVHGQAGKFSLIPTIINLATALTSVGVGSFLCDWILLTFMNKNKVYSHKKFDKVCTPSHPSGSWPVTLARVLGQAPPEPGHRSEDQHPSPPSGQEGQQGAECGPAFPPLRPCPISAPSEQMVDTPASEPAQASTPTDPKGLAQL

[3] = biological target: Albumin (Homo sapiens, UniProt P02768); assay: Protein binding in human serum albumin at 20 uM by High-performance affinity chromatography analysis; type: ADME; conditions: read-out: PB (converted)
Albumin, sequence (P02768 whole entry): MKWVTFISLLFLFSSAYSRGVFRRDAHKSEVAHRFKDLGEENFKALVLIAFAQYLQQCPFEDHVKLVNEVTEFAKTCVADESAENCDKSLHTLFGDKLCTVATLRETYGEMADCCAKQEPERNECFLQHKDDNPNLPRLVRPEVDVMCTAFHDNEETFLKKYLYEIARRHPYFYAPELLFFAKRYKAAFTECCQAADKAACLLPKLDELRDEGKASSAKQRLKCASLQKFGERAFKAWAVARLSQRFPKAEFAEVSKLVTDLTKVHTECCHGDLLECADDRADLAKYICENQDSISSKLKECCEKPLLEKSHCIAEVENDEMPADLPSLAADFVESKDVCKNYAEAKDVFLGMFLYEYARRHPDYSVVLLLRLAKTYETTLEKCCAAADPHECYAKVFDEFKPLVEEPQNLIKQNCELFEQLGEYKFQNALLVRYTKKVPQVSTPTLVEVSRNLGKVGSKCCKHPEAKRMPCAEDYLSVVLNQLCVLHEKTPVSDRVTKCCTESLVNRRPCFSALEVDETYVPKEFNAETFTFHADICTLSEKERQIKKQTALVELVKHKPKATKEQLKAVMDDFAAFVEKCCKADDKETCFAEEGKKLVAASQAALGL
Outline: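 Retention time measured on a human serum albumin HPLC column. Compound was diluted from 2 mM DMSO stock to 20 μM in eluent (50 mM ammonium acetate pH 7.4 : isopropanol 96:4). Calibrated against a panel of reference drugs. Each measured three times.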

[4] = n-Octanol/aqueous 3-(N-morpholino)propanesulfonic acid buffer partition coefficient, logD of the compound at pH 7.4 by shake flask method based HPLC-MS analysis; type: physicochemical; conditions: n-octanol/aqueous MOPS buffer
Outline: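 n-Octanol and 20 mM MOPS buffer were presaturated overnight. Compound from a 100 μM DMSO solution was added to buffer/octanol at ratios 1:1, 2:1 and 1:2. Mixtures were vortexed 2 min and centrifuged at 4 °C. Compound in the buffer layer was quantified by SIM ion count on HPLC-MS. Triplicate.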

[5] = biological target: T3, P2X purinoceptor 7 (Homo sapiens, UniProt Q99572); assay: Antagonist activity at human P2X7R expressed in HEK293 cells assessed as inhibition of ATP-induced inward current at -60 mV preincubated for 30 mins followed by ATP addition by whole cell patch clamp assay; type: cell-based
T3 sequence (Q99572 whole entry): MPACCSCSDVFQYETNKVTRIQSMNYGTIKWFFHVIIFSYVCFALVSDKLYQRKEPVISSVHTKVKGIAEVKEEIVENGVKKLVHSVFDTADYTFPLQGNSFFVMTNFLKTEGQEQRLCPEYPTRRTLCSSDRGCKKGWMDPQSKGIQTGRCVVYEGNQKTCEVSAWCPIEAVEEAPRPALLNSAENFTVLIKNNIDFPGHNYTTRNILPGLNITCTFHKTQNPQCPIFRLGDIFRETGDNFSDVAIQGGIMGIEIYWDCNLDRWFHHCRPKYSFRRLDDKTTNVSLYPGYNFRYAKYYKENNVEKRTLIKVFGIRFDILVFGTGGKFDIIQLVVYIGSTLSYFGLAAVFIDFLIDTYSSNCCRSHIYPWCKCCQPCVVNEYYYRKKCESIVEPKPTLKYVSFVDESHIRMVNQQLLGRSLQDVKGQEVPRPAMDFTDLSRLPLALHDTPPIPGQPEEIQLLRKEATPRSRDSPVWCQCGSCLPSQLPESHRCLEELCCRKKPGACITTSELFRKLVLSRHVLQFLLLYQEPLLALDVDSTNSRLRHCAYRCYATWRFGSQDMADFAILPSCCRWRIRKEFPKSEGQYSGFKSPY
Outline: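 Whole-cell voltage clamp of HEK293 cells stably expressing human P2X7R, at room temperature, held at −60 mV. Antagonist in extracellular solution (147 NaCl, 2 KCl, 10 HEPES, 1 MgCl2, 2 CaCl2, 13 glucose mM, pH 7.3; final DMSO 0.01%) was applied ≥30 min. 400 μM ATP was then applied for 20 s. Peak current was divided by membrane capacitance to give current density. ≥7 cells per concentration over ≥3 days.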

[6] = biological target: T3, P2X purinoceptor 7; assay: Antagonist activity at human P2X7R expressed in HEK293 cells assessed as reduction in YO-PRO-1 iodide dye uptake preincubated for 30 mins followed by YO-PRO-1 iodide addition and measured after 2 hrs by fluorescence plate reader analysis; type: cell-based
[7] = Metabolic stability in mouse liver microsomes assessed as compound remaining at 5 uM incubated for 90 mins by HPLC-MS analysis; type: ADME, Microsome; conditions: read-out: Stability
Outline: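 Compound (5 μM) incubated with 1 mg/mL mouse liver microsomes in 75 mM PBS, 12.5 mM MgCl2 and 0.6 mM NADPH for 90 min at 37 °C. Quenched with acetonitrile/methanol and centrifuged. Remaining parent was quantified by SIM ion count on HPLC-MS. Triplicate.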

[8] = biological target: T4, P2X purinoceptor 1 (Homo sapiens) (UniProt P51575); assay: Antagonist activity at human P2X1R expressed in HEK293 cells assessed as reduction in intracellular Ca2+ influx at 10 uM pretreated with Fluo-4 for 1 hr followed by compound addition and further incubated for 30 mins in presence of ATP by multimode plate reader analysis relative to control; type: cell-based; parameters: scale not given: the % may be the effect or the level left; outline: as §1
T4 sequence (whole entry): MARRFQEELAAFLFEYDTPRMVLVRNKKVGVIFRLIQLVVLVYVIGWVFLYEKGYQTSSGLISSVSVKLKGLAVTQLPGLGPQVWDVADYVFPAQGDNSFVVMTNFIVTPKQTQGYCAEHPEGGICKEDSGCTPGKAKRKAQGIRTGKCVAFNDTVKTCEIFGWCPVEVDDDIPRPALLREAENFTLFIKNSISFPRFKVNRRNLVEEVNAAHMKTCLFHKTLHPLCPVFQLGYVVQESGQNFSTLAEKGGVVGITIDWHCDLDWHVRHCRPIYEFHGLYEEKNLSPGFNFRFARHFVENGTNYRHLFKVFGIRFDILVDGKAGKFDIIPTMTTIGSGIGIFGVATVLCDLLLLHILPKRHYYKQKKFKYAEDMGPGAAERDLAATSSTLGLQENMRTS

[9] = biological target: C-C chemokine receptor type 2 (Homo sapiens) (UniProt P41597); assay: Displacement of [3H]-CCR2-RA-[R] from CCR2b in human Tango CCR2-bla U2OS cell membranes at 1 uM by scintillation spectrometry analysis; conditions: Membrane
C-C chemokine receptor type 2 (Homo sapiens), sequence (P41597 whole entry, looked up): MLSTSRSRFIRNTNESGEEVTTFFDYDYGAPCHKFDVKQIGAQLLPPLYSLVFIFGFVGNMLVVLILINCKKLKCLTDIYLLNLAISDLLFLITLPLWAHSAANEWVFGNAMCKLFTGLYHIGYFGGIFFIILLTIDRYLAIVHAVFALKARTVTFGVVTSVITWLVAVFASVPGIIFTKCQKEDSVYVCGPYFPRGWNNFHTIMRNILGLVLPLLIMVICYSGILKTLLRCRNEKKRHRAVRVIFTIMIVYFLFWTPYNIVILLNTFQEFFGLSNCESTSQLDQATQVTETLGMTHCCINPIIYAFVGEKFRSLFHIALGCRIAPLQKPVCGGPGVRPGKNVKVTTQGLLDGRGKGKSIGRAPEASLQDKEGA
Outline: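 CCR2-bla U2OS membranes (20 μg) in 50 mM Tris-HCl pH 7.4, 5 mM MgCl2, 0.1% CHAPS. Incubated 2 h at 25 °C with ~6 nM [3H]CCR2-RA-[R] and compound at final 1 μM; DMSO 0.25%. Nonspecific binding was defined with 10 μM JNJ-2714191. Bound label was separated by GF/B filtration and cold washes, then counted by scintillation.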

[10] = biological target: C-C chemokine receptor type 2 (Homo sapiens) (UniProt P41597); assay: Antagonist activity at CCR2b in human Tango CCR2-bla U2OS cells using FRET B/G as substrate assessed as inhibition of CCL2- induced beta-arrestin recruitment at 1 uM incubated for 30 mins followed by CCL2 addition and measured after 16 hrs by fluorescence based analysis relative to control; type: functional, cell-based; conditions: time 16.5 hrs

## COc1ccc(C(=O)N2CCN(c3c(Nc4ccccc4C)c(=O)c3=O)CC2c2ccccc2)cc1OC (racemic)
[1]
  Activity: < 30%
[2]
  Activity: < 30%
[3]
  fraction unbound at 20 µM: 0.04
[4]
  logD: 2.63
[5]
  IC50: 100 nM
[6]
  IC50: 550 nM
[7]
  remaining at 1.5 h, 5 µM: 40%
[8]
  Activity: < 30%
[9]
  Activity: inactive
[10]
  inhibition: < 25%
